Active and inactive are the calls of the source. The calls are words filed in the database; no cut-off is given here.

Consider three molecules from ChEMBL document CHEMBL4052679, “Design, synthesis and biological evaluation of novel indolin-2-ones as potent anticancer compounds” (Bioorg Med Chem Lett, 2017).

Assay [1] concerns the target Cyclin-dependent kinase 2/cyclin E1 (Homo sapiens) (UniProt P24864+P24941). Put plainly: Inhibition of CDK2/Cyclin E1 (unknown origin) at 10 uM. The class given is protein-complex assay.
In assay [2] the target is CDK9/cyclin T1 (Homo sapiens) (UniProt O60563+P50750). Put plainly: Inhibition of CDK9/Cyclin T1 (unknown origin) at 10 uM. It counts as protein-complex assay.
For assay [3], the system named is MDA-MB-231. Put plainly: Induction of cell cycle arrest in human MDA-MB-231 cells assessed as increase in accumulation at subG1 phase at 5 times IC50 incubated for 24 hrs by propidium iodide staining based flow cytometry. The class given is functional. The method in brief:
(§1)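 MDA-MB-231 cells exposed 24 h. Combretastatin A-4 at 200 nM served as reference for G2/M arrest. Cells were then fixed, stained with propidium iodide, and phase distribution was read on a flow cytometer.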

Assay [4] has as its system MDA-MB-231. The experiment in a line: Growth inhibition of human MDA-MB-231 cells incubated for 3 days by SRB assay. It counts as functional, cell-based. The settings on record: MDA-MB-231, 72 h. (In general: The SRB assay estimates cell density from bound dye.)
The subject of assay [5] is MCF7. The experiment in a line: Growth inhibition of human MCF7 cells incubated for 3 days by SRB assay. The class given is functional, cell-based. The settings on record: MCF7, 72 h.
Assay [6] relates to A549. The experiment in a line: Growth inhibition of human A549 cells incubated for 3 days by SRB assay. The class given is functional, cell-based. The settings on record: A549, 72 h.
The subject of assay [7] is KB. The experiment in a line: Growth inhibition of human KB cells incubated for 3 days by SRB assay. It counts as functional, cell-based. Conditions: 72 h.
A short description of assay [8]: Growth inhibition of human KBVIN cells incubated for 3 days by SRB assay. The class given is functional, cell-based. Conditions: 72 h.
The subject of assay [9] is HepG2. The experiment in a line: Growth inhibition of human HepG2 cells incubated for 3 days by MTT assay. The settings on record: HepG2, 72 h. For orientation: Tetrazolium assays rely on reduction of a dye to a coloured formazan, in cell work by metabolically active cells.
Assay [10] has as its system A2780. The experiment in a line: Growth inhibition of human A2780 cells incubated for 3 days by MTT assay. Conditions: A2780, 72 h.
Assay [11] concerns HCT-116. The experiment in a line: Growth inhibition of human HCT116 cells incubated for 3 days by MTT assay. The settings on record: HCT-116, 72 h.
Assay [12] deals with BGC-823. Put plainly: Growth inhibition of human BGC823 cells incubated for 3 days by MTT assay. Conditions: BGC-823, 72 h.
Assay [13] deals with NCI-H1650. Put plainly: Growth inhibition of human NCI-H1650 cells incubated for 3 days by MTT assay. The settings on record: NCI-H1650, 72 h.
Assay [14] deals with MDA-MB-231. The experiment in a line: Induction of cell cycle arrest in human MDA-MB-231 cells assessed as increase in accumulation at G2/M phase at 5 times IC50 incubated for 24 hrs by propidium iodide staining based flow cytometry. It counts as functional. Put shortly: as §1
(In flow cytometry, cells or beads pass a laser one at a time.)

The species entered for assay [15] is Homo sapiens. Put plainly: Induction of microtubule destabilization in human MDA-MB-231 cells at 5 times IC50 incubated for 24 hrs by fluorescent microscopy. It counts as cell-based. The method in brief:
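MDA-MB-231 cells treated 24 h alongside a DMSO control. Cells were fixed and immunostained for α-tubulin and phosphorylated histone H3, with DAPI for DNA. The microtubule network was judged in interphase cells (phospho-H3-negative) by confocal fluorescence microscopy with ×63 or ×40 objectives.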

Assay [16] relates to HepG2. The experiment in a line: Growth inhibition of human HepG2 cells at 10 uM incubated for 3 days by MTT assay.
Assay [17] has as its system A2780. Put plainly: Growth inhibition of human A2780 cells at 10 uM incubated for 3 days by MTT assay.
In assay [18] the test system is HCT-116. The experiment in a line: Growth inhibition of human HCT116 cells at 10 uM incubated for 3 days by MTT assay.
Assay [19] deals with BGC-823. The experiment in a line: Growth inhibition of human BGC823 cells at 10 uM incubated for 3 days by MTT assay.
The test system of assay [20] is NCI-H1650. The experiment in a line: Growth inhibition of human NCI-H1650 cells at 10 uM incubated for 3 days by MTT assay.

By IC50 is commonly meant the midpoint of a concentration-inhibition curve. Take `CN1CCN(c2cccc(N/C=C3\C(=O)Nc4ccc(NC(=O)c5c(F)cccc5F)cc43)c2)CC1`: the inhibition entry in [1] and in assay [2] was “inactive” in each case. Further, the result in assay [3] was Active. For the same molecule, the IC50 in assay [4] worked out at 4.43 µM; in assay [5], 4.44 µM; in [6], 4.75 µM; in assay [7], 4.4 µM; in [8] it was 7.86 µM; in [9], 3.03 µM. In addition, the IC50 in assay [10] was 2.03 µM; in assay [11] it was 2.15 µM; in assay [12], 2.67 µM; in assay [13], 1.63 µM.

For `O=C1Nc2ccccc2/C1=C1/Nc2ccccc2/C1=N\O`, in assay [14], the result was Active. In [15], the result was inactive. Further, the 50% inhibitory concentration (IC50) in assay [4] was found to be 7.59 µM; in assay [5], 6.81 µM; in assay [6] it was 5.82 µM; in [7], 5.34 µM; in assay [8], 5.17 µM. Besides, the “growth inhibition (GI)” value in assay [16], in [17], in [18], in [19] and in [20] was “inactive” throughout.

Turning to `O=C1Nc2ccc(F)cc2/C1=C\C(=O)c1ccc2c(c1)OCO2`, the inhibition entry in assay [1] and in [2] was “inactive” each time. Moreover, the result in assay [14] and in assay [15] was Active. Besides, the IC50 in assay [4] is 5.31 µM; in assay [5], above 10 µM; in assay [6], above 10 µM; in assay [7] it was above 10 µM; in assay [8], above 10 µM; in assay [9], 2.28 µM. Besides, the IC50 in assay [10] was determined as 1.12 µM; in assay [11], 0.76 µM; in [12] it was 4.09 µM; in assay [13], 1.22 µM.
